{"source": "ChEMBL document CHEMBL4304816", "about": "“A Novel Biphenyl-based Chemotype of Retinoid X Receptor Ligands Enables Subtype and Heterodimer Preferences” (ACS Med Chem Lett, 2019)", "target": "T1, Retinoic acid receptor alpha (Homo sapiens) (UniProt P10276)", "T1 sequence (whole entry)": "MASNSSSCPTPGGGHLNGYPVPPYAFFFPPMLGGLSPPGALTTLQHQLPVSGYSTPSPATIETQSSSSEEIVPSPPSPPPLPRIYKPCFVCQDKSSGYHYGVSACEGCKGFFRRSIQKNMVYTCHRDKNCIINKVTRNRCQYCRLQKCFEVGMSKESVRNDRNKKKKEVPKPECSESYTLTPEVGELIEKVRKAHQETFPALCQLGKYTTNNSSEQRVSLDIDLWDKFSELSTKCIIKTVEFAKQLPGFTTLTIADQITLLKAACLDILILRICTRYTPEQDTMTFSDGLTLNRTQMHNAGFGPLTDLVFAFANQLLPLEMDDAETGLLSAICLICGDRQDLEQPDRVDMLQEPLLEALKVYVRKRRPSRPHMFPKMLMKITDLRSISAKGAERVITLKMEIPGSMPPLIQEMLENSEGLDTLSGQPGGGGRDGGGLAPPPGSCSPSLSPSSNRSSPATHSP", "test": "Agonist activity at Gal4-LBD fused RARalpha (unknown origin) expressed in HEK293T cells at 20 uM after 14 to 16 hrs by dual-Glo luciferase assay", "format": "cell-based", "method_in_brief": "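Gal4-hybrid reporter gene selectivity panel of related nuclear receptors (PPARα/β/γ, RARα/β/γ) in HEK293T cells. Activity is read as mean fold activation versus 0.1% DMSO vehicle, n ≥ 2.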", "note": "Active and inactive are the calls of the source. No cut-off for these calls is given here.", "data": [{"compound": "Cc1cc(-c2ccc(C(=O)O)cc2)cc(C(C)(C)C)c1", "values": [{"measurement": "Activity", "result": "Active"}]}]}
